Laboratory results published in article PMC7246176 (Nature chemical biology, 2020).
Where two headings read alike, the source gives them in different places. One block for each compound: values may come before it.

Assays:
ERK5 [1] = target: T1, ERK5 (Homo sapiens, UniProt Q13164); assay: ERK5 cellular kinase assay in HeLa cells; assay type: cell-based
BRD4 = BRD4 (Homo sapiens, UniProt O60885); assay: BRD4 AlphaScreen assay; assay type: binding
ERK5 [2] = target: T1, ERK5; assay: ERK5 KINOMEscan binding assay
LRRK2 = LRRK2 (Homo sapiens, UniProt Q5S007); assay: LRRK2 ADAPTA kinase assay; assay type: biochemical; settings: Table 1
Chain of LRRK2 (Q5S007 whole entry): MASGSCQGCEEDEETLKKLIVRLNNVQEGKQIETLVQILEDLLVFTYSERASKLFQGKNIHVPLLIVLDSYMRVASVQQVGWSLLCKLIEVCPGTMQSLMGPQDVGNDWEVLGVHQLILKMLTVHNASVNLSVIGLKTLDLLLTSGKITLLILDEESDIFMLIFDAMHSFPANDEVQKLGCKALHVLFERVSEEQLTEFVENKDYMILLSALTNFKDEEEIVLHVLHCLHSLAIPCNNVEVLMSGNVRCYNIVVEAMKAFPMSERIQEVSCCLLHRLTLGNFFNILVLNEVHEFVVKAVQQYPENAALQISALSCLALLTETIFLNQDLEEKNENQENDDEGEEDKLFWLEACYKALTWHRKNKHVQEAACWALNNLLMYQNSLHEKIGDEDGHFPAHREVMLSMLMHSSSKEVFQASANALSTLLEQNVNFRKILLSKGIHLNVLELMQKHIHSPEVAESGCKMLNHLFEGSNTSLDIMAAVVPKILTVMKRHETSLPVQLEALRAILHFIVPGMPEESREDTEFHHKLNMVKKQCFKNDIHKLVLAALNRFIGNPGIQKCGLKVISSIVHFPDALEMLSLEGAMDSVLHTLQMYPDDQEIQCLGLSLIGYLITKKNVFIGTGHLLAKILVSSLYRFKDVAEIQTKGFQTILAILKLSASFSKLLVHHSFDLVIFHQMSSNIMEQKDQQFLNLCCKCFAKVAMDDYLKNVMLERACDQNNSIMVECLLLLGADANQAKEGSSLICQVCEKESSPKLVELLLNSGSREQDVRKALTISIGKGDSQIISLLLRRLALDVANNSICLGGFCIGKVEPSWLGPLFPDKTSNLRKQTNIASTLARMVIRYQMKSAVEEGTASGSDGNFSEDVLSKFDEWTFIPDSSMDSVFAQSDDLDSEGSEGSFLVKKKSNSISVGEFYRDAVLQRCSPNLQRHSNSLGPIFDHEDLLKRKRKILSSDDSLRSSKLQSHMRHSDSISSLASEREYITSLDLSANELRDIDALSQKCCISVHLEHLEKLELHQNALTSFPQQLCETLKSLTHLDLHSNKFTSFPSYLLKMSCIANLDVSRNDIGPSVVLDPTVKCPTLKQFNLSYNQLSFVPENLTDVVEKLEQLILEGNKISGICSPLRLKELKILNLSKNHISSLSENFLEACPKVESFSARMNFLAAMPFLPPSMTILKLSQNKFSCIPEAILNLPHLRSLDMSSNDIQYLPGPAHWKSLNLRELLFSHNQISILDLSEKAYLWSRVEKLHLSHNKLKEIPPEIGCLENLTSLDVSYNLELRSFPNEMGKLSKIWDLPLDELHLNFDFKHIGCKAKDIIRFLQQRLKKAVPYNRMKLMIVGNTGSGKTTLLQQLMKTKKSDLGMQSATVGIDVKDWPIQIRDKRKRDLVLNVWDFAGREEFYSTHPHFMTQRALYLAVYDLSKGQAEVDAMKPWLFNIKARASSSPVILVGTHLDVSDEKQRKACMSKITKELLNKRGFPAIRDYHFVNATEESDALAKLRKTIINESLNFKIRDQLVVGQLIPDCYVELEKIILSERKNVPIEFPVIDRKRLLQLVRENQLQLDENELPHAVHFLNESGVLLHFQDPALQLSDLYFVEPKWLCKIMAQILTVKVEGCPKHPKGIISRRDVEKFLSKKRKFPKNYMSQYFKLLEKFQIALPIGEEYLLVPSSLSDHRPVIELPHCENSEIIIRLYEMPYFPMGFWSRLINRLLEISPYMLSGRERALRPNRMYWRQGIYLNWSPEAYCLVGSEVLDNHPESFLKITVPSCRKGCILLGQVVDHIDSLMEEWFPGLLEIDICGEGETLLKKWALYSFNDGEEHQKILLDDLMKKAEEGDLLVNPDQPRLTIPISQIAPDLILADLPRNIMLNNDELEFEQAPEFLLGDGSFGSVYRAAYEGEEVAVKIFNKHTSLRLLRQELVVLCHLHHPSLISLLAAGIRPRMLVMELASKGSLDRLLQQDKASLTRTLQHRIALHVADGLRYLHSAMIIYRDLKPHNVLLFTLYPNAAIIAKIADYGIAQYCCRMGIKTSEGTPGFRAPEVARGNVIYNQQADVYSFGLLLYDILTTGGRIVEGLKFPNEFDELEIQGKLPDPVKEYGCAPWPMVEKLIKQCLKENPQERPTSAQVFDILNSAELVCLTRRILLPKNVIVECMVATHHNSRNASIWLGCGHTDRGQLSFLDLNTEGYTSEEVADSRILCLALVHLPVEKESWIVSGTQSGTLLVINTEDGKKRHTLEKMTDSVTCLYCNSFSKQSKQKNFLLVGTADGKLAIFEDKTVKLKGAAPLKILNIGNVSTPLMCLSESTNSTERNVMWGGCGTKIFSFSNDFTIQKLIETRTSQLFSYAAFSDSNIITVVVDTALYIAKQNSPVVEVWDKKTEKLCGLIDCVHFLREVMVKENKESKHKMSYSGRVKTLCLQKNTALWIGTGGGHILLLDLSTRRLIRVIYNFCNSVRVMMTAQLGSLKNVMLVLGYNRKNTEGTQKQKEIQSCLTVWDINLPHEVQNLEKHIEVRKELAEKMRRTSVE

[3] = Maximum dose tolerability evaluation in mice; assay type: in vivo, C57B6/6J mice; settings: doses up to 100 mg/kg, oral gavage daily for two weeks, no adverse effects, no loss of body weight
PANFR0029_T2 = assay: Patient-derived pancreatic organoid viability, PANFR0029_T2; assay type: cell-based, human; settings: read-out: PANFR0029_T2 3D organoid culture IC50
Summary of the method: (§1)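 Patient-derived PDAC organoids were dissociated to single cells and plated at 1000 viable cells/well in complete organoid medium with 10% Matrigel, in ultra-low-attachment 384-well plates. After 24 h, compound was added by digital dispenser, then 7 days incubation. Read-out was CellTiter-Glo 3D luminescence after 1 h shaking at room temperature, normalized to DMSO wells for each culture.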

PANFR0172_T4 = assay: Patient-derived pancreatic organoid viability, PANFR0172_T4; assay type: cell-based, human; settings: read-out: PANFR0172_T4 3D organoid culture IC50
Summary of the method: as §1

zebrafish = assay: Toxicity evaluation during zebrafish embryonic development; assay type: in vivo; settings: days 1 to 8 post-fertilization, in fish water at concentrations up to 10 μM
ERK5 [4] = target: T1, ERK5; assay: ERK5 32P-ATP kinase assay; assay type: biochemical; settings: ERK5 kinase assay IC50, 32P-ATP; Table 1
PATU-8902 cells = assay: Cell viability, 2D-adherent monolayer culture, PATU-8902; assay type: cell-based, human; settings: read-out: PATU-8902 cells 2D monolayer culture IC50
Summary of the method: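 PATU-8902 or PATU-8988T cells were plated at 100 cells/well and left overnight to adhere (2D plates) or to form spheroids (ultra-low-attachment 3D spheroid plates). Compound was pin-transferred, then 120 h incubation. Viability by CellTiter-Glo luminescence after 15 min at room temperature, normalized to DMSO-treated wells for each cell line.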

PANFR0172_T3 = assay: Patient-derived pancreatic organoid viability, PANFR0172_T3; assay type: cell-based, human; settings: read-out: PANFR0172_T3 3D organoid culture IC50
Summary of the method: as §1

rat hippocampal neurons = assay: Rat primary hippocampal neuron viability; assay type: cell-based; settings: concentrations up to 10 μM, 24 hours
Summary of the method: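 Rat primary hippocampal neurons on poly-L-lysine-coated coverslips were treated at DIV6 for 24 h with DMSO or test compound. They were then fixed in glutaraldehyde-containing cytoskeleton buffer with Triton X-100, followed by NaBH4, permeabilized in TBS with 0.5% Triton X-100, and processed for immunofluorescence.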

[5] = target: T2, purified, recombinant DCLK1 kinase domain (Homo sapiens, UniProt O15075); assay: DCLK1 isothermal titration calorimetry; assay type: binding
T2 sequence (O15075 351-689 isoform O15075-2): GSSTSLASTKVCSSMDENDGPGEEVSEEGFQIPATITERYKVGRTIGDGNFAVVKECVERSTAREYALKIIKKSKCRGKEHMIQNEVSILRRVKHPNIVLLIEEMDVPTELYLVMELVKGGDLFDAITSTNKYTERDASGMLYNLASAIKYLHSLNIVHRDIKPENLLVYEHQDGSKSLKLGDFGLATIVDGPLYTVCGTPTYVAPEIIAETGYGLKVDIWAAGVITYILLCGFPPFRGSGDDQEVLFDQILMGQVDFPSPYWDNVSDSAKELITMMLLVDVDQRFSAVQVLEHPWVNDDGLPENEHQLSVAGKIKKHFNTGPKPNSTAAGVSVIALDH

DCLK2 = target: T3, DCLK2 (Homo sapiens, UniProt Q8N568); assay: 33P-ATP DCLK2 kinase assay; assay type: biochemical
T3 sequence (Q8N568 1-766): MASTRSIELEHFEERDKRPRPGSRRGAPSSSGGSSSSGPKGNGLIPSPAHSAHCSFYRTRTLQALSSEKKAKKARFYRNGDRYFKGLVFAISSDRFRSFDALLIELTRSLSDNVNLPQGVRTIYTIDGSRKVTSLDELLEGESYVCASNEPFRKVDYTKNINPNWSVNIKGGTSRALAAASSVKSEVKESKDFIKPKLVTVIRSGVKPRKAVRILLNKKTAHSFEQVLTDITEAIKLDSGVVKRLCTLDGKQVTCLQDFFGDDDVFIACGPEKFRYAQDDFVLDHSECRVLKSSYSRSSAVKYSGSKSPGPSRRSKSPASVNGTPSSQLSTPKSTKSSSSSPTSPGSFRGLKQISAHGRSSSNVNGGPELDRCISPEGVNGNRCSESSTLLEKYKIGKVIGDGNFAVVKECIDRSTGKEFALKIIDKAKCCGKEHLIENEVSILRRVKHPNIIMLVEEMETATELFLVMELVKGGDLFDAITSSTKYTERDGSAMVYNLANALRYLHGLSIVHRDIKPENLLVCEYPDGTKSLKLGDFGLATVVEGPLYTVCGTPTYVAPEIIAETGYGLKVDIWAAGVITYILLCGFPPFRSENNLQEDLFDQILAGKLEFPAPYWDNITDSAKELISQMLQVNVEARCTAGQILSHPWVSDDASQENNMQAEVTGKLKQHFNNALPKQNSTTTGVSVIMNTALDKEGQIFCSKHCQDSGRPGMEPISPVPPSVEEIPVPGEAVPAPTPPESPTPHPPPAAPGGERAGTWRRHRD
Summary of the method: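 Radiometric 33P-ATP assay run by a contract lab. […] Test compound in 12-point dose response, top concentration 10 μM. Values are the mean of n = 3 biologically independent samples.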

PANFR0172_T2 = assay: Patient-derived pancreatic organoid viability, PANFR0172_T2; assay type: cell-based, human; settings: read-out: PANFR0172_T2 3D organoid culture IC50
Summary of the method: as §1

[6] = viability, 7 d, P.R. = partial response

T1 sequence (Q13164 whole entry): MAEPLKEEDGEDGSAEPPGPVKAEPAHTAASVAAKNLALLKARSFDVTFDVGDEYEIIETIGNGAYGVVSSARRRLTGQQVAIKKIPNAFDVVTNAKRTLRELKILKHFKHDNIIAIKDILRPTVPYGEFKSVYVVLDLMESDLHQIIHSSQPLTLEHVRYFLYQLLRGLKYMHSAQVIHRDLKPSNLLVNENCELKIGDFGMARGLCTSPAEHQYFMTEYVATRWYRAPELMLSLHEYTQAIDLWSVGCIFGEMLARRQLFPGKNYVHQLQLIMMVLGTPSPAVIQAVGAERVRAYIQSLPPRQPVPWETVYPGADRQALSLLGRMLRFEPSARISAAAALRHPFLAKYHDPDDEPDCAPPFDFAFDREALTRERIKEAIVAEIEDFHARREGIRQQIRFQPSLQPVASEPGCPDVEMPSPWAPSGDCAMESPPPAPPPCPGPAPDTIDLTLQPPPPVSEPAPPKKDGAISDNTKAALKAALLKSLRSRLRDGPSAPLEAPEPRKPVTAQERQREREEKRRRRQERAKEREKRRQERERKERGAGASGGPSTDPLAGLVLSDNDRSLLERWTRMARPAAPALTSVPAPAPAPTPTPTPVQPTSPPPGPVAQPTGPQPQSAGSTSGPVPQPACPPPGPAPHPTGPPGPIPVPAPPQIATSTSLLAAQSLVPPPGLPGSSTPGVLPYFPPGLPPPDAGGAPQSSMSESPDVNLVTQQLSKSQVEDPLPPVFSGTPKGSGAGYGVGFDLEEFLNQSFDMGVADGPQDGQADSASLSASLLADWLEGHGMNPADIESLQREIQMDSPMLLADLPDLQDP

SMILES: COc1cc(N2CCN(C)CC2)ccc1Nc1ncc2c(n1)N(C)c1ccccc1C(=O)N2CC(F)(F)F [DCLK1-IN-1]
- IC50 (ERK5 [1]): 5360 nM
- IC50 (BRD4): > 10000 nM
- IC50 (ERK5 [2]): 1800 nM
- IC50 (LRRK2; LRRK2 kinase assay IC50, ADAPTA): 6970 nM
- tolerability (maximum tolerated dose study) [3]: well-tolerated
- IC50 (PANFR0029_T2; Homo sapiens, 168 h): > 20000 nM
- IC50 (PANFR0172_T4; Homo sapiens, 168 h): > 20000 nM
- effect on zebrafish CNS or other organ system development (zebrafish): no discernable effect
- IC50 (ERK5 [4]): 4000 nM
- IC50 (PATU-8902 cells; Homo sapiens, PaTu 8902, 120 h): > 20000 nM
- IC50 (PANFR0172_T3; Homo sapiens, 168 h): 2120 nM
- effect on neuronal viability (rat hippocampal neurons): no effect on neuronal viability
- Kd ([5]; ITC Kd, purified recombinant DCLK1 protein, Table 1): 55 nM
- Kd ([5]; Kd, ITC, 20 μM DCLK1, 200 μM compound, Supplementary Table 2 and text): 109 nM
- IC50 (DCLK2): 103 nM
- IC50 (PANFR0172_T2; Homo sapiens, 168 h): 877 nM

- IC50 (BRD4; read-out: BRD4 binding assay IC50, AlphaScreen, Table 1): 1570 nM
- IC50 (LRRK2; read-out: LRRK2 kinase assay IC50, ADAPTA): 36 nM
- IC50 (DCLK2; read-out: DCLK2 kinase assay IC50, 33P-ATP, ATP 100 μM (Km)): 385 nM
SMILES: CCOc1cc(N2CCC(O)CC2)ccc1Nc1ncc2c(n1)N(C)c1ccccc1C(=O)N2C [XMD8-92]
- IC50 (PANFR0029_T2; viability, 7 d, DCLK1-negative organoids): 7030 nM
- IC50 (PANFR0172_T4; [6]): > 20000 nM
- IC50 (PATU-8902 cells; cell viability, 120 h): > 20000 nM
- IC50 (PANFR0172_T3; [6]): > 20000 nM
- IC50 (PANFR0172_T2; [6]): > 20000 nM
